This is an account of results in PMC4847003 (International Journal for Parasitology: Drugs and Drug …, 2015).

Structures can show the parent of a compound that is named as a salt. Where two headings read alike, the source gives them in different places.

The test system of one series is T. cruzi trypomastigotes. Put plainly: Trypomastigote viability assay. Type of series: cell-based, Trypanosoma cruzi Tulahuen strain. The note with it: for activity against the trypomastigote: Malaria Box retest; for IC50: read-out: IC50 T. cruzi Trypomastigote (μM ± SD).
Another series relates to 3T3 host cells. Put plainly: Host cell number in the same well of the amastigote image-based assay. The settings on record: for SI (3T3): 3T3 IC50 or highest dose tested / amastigote IC50. Details: species or system mouse.
The test system of another series is HEK293 cells. Put plainly: HEK293 viability assay. Type of series: cell-based, human. The note with it: for IC50: read-out: IC50 HEK293 (μM ± SD); for Selectivity (SI) of T. cruzi amastigotes to HEK293 cells: based on solid samples.
The next series concerns T. cruzi amastigotes. Put plainly: Residual amastigotes following compound treatment, 48 and 72 h image-based assay. It is filed as cell-based, Trypanosoma cruzi Tulahuen strain. The settings on record: for IC50 / Emax at 18 µM: Trypanosoma cruzi; for IC50: read-out: IC50 value against T. cruzi amastigotes; for Emax at 18 µM: read-out: % of infections removed at Emax concentration. The method in brief: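 3T3 fibroblasts seeded at 1 × 10³ cells/well in collagen-coated 384-well plates, then infected with T. cruzi trypomastigotes. Free parasites were washed off with PBS after 24 h. Test compound was given as a dose series, pre-diluted 1:21 in water, for 48 or 72 h. Cells were fixed in 4% paraformaldehyde and stained with Hoechst in 0.1% Triton X-100. Residual intracellular spots at the Emax concentration were scored, including by eye.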

Series [1] concerns Tulahuen strain parasites in U2OS cells. The note with it: 96 h treatment, high concentrations; ref Moraes et al., 2014; cited from earlier work.
The test system of another series is Y strain infection. The note with it: ref Moraes et al., 2014, cited from earlier work.
Series [2] can be described thus: Host cell number in the same well of the amastigote image-based assay. Further details: species or system mouse. The settings on record: mouse, 3T3 host cells infected with T. cruzi.
Another series deals with 3T3 cells. Put plainly: Activity against sub-confluent 3T3 cells. Type of series: cell-based, mouse. The settings on record: at 73 μM, seeding density of 1000 cells per well. In a few lines: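 3T3 cells seeded at 1000 to 62 cells/well in collagen-coated 384-well plates and grown 48 h. Wells were washed twice and refilled with growth medium. A test-compound dose series was added in duplicate per density, with 30 μM puromycin (positive) and 0.37% DMSO (negative) controls. After a further 48 h, 70 μM final resazurin was added. […] Averaged over duplicate experiments.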

Series [3] relates to Trypanosoma cruzi amastigotes. Put plainly: Image-based T. cruzi amastigote assay in 3T3 fibroblasts, 48 h compound exposure. The note with it: Fibroblast. Type of series: cell-based, Trypanosoma cruzi Tulahuen strain.
Setting [4] is: read-out: 3T3 % activity highest dose, at 9.2 μM, DMSO sample.
[5] abbreviates: solid sample, 48 h, 2 independent experiments.
Where [6] appears, read: read-out: IC50 value against T. cruzi amastigotes, Malaria Box primary screening.
Where [7] appears, read: read-out: T. cruzi amastigote IC50 (μM ± SD), Malaria Box sample stored in 100% DMSO, two independent experiments.
Setting [8] is: Trypanosoma cruzi, read-out: T. cruzi Trypomastigote % activity at highest dose.

In general, IC50 refers to the concentration that gives 50% inhibition. Turning to `O=C(Nc1nc(-c2ccccn2)cs1)c1ccccc1Br` [MMV665909], in the series on T. cruzi trypomastigotes, the “activity against the trypomastigote” value was “active against the trypomastigote life cycle form”. For the same molecule, the figures for the IC50 with T. cruzi trypomastigotes (Malaria Box DMSO sample), in the series on T. cruzi trypomastigotes (Malaria Box solid sample) and with HEK293 cells (setting [5]) were 1.08 ± 0.01 µM, 1.05 ± 0.13 µM and 1.97 ± 0.65 µM, respectively. The cytotoxicity worked out at 35% in the series with 3T3 host cells (setting [4]) and 44% with 3T3 host cells (read-out: 3T3 % activity highest dose, at 73.3 μM, solid sample).

As to `COc1ccccc1N1CCN(C(CNS(=O)(=O)c2ccc(Cl)cc2)c2cccnc2)CC1` (stereo not drawn) [MMV665914, 4-chloro-N-(2-(4-(2-methoxyphenyl)piperazin-1-yl)-2-(pyridin-3yl)ethyl) benzene sulfonamide], the “SI (3T3)” value with 3T3 host cells (based on solid samples) is reported as more than 42.37. Further, in the series with 3T3 host cells (setting [4]), the cytotoxicity is 25%. Moreover, the “Selectivity (SI) of T. cruzi amastigotes to HEK293 cells” value (“Selectivity (SI)” for short) in the series on HEK293 cells is more than 45.90. The “% of infections removed at Emax concentration” value in the series with T. cruzi amastigotes (18 μM, 48 h incubation) was 97%. Further, in the series with T. cruzi amastigotes (18 μM, 72 h incubation), the “% of parasites removed at Emax concentration” value stood at 99%.

`CC[C@@H]([C@H](C)O)n1ncn(-c2ccc(N3CCN(c4ccc(OC[C@@H]5CO[C@@](Cn6cncn6)(c6ccc(F)cc6F)C5)cc4)CC3)cc2)c1=O` [posaconazole, reference compound]: in series [1], the “parasites reduced by” value is 93%. In addition, the “reduction of Y strain infection” value was 84% in the series with Y strain infection (72 h exposure) and “approximately 60%” with Y strain infection (exposure to 80 nM for 48 h). Also, the “residual amastigotes at the Emax concentration” value in the series on T. cruzi amastigotes (Emax of 50 nM, 48 and 72 h (Figure S5)) is “presence of a small number of amastigotes could be seen”. Also, the IC50 came to 6 ± 0.6 nM in the series with T. cruzi amastigotes (48 h) and 4.9 ± 3.6 nM with T. cruzi amastigotes (72 h).

In [2], `Cc1cc(C2CCCCC2)n(O)c(=O)c1` [Ciclopirox Olamine, ciclopirox olamine] gave a cytotoxicity at 48 h, 136.5 µM of 42%. In addition, the “SI (3T3)” value with 3T3 host cells (library DMSO stock) is listed as more than 3.54; with 3T3 host cells (solid sample), more than 35.0. The activity at 19 µM with 3T3 host cells (Mus musculus, read-out: Host % activity at highest dose) stood at 53%. Moreover, in the series on HEK293 cells (Homo sapiens, HEK293, 48 h), the IC50 is 1.4 ± 1.07 µM. Also, the “Selectivity index (SI) to HEK293 cells” value in the series with HEK293 cells (Table 2 footnote a, solid sample) turned out to be 0.36. Further, the “activity against 3T3 cells” value with 3T3 cells is listed as 38%.

In the case of `COc1ccc(C[C@H](N)C(=O)N[C@H]2[C@@H](O)[C@H](n3cnc4c(N(C)C)ncnc43)O[C@@H]2CO)cc1` [Puromycin, puromycin], the “SI (3T3)” value in the series on 3T3 host cells (based on solid samples) came to 1.48; in the series with 3T3 host cells (library DMSO stock), 0.97; with 3T3 host cells (solid sample), 1.75. Besides, the IC50 with 3T3 host cells (Mus musculus, read-out: Host IC50 ± stdev, 3T3, run of library DMSO retest) stood at 3040 ± 520 nM; in the series with 3T3 host cells (Mus musculus, read-out: Host IC50 ± stdev, 3T3, run of solid sample retest), 2760 ± 690 nM; in the series with HEK293 cells (Homo sapiens, HEK293, 48 h) it was 0.28 ± 0.04 µM; in [3] (setting [6]), 2.35 µM; in [3] (setting [7]), 2.54 ± 0.13 µM. Also, the “Selectivity (SI)” value with HEK293 cells is reported as 0.12.

For the molecule `CC[C@@]1(O)C(=O)OCc2c1cc1n(c2=O)Cc2cc3ccccc3nc2-1` [Camptothecin, camptothecin], in series [2], the cytotoxicity at 48 h, 5 µM is 38% and the cytotoxicity at 48 h, 16.8 µM came to 44%. Besides, in the series with 3T3 host cells (library DMSO stock), the “SI (3T3)” value is listed as more than 49.41. In addition, the “SI (3T3)” value with 3T3 host cells (solid sample) is given as more than 55.56.

For the molecule `CN(C)c1ccc(Nc2c3ccccc3nc3ccccc23)cc1` [STL088556, N′-(acridin-9-yl)-N,N-dimethylbenzene-1,4-diamine], the inhibition at 10.9 µM with T. cruzi trypomastigotes (setting [8]) turned out to be 65%. Further, in series [2], the cytotoxicity at 48 h, 9.2 µM is 30% and the cytotoxicity at 48 h, 73.3 µM stood at 62%. Further, in the series on HEK293 cells (Homo sapiens, HEK293, read-out: HEK293 % activity at highest dose), the activity at 79.4 µM was 115%. For the same molecule, in series [3] (read-out: T. cruzi amastigote % activity), the activity at 73 µM amounted to 62%. Also, the concentration for half-maximal inhibition (IC50) in series [3] (setting [7]) came out at 2.37 ± 1.51 µM.

In the case of `O=C(NC(c1ccccc1)c1ccc2cccnc2c1O)c1ccccc1` (stereo not drawn) [MMV666080], the “activity against the trypomastigote” value in the series on T. cruzi trypomastigotes is on record as “active against the trypomastigote life cycle form”. Besides, the concentration for half-maximal inhibition (IC50) turned out to be 0.9 ± 0.06 µM in the series on T. cruzi trypomastigotes (Malaria Box DMSO sample), 0.52 ± 0.04 µM in the series with T. cruzi trypomastigotes (Malaria Box solid sample) and 2.88 ± 0.9 µM in the series on HEK293 cells (setting [5]). The “SI (3T3)” value in the series on 3T3 host cells (based on solid samples) is recorded as more than 25.77. Moreover, the cytotoxicity came to 40% with 3T3 host cells (setting [4]) and 34% in the series with 3T3 host cells (read-out: 3T3 % activity highest dose, at 36.6 μM, solid sample). The “activity / cytotoxicity against HEK293 cells” value with HEK293 cells is “active against HEK293 cells”.

As for `COc1ccc(C)c2sc(N(Cc3cccnc3)C(=O)c3ccc(C#N)cc3)nc12` [MMV001241], in the series with 3T3 host cells (based on solid samples), the “SI (3T3)” value was more than 31.59. The “HEK293 % activity at highest dose” value with HEK293 cells (at 79.4 μM, solid sample) was determined as 44% at 79.4 μM. Besides, in the series with HEK293 cells, the “Selectivity (SI)” value was more than 34.22.

Consider `CCOc1cccc2sc(N(Cc3cccnc3)C(=O)C3CCCCC3)nc12` [MMV001230], for which the “SI (3T3)” value in the series with 3T3 host cells (based on solid samples) is reported as more than 87.26. In addition, the “Selectivity (SI)” value in the series with HEK293 cells is more than 94.52.

In [2], `CC1CS(=O)(=O)CCN1/N=C/c1ccc([N+](=O)[O-])o1` (stereo not drawn) [Nifurtimox, nifurtimox] gave a cytotoxicity at 48 h, 153.1 µM of 32%. Further, the “SI (3T3)” value in the series on 3T3 host cells (based on solid samples) is on record as more than 231.8; in the series on 3T3 host cells (solid sample) it was more than 157.41. Moreover, in the series with 3T3 host cells (Malaria Box primary screening), the “activity against host cells” value is reported as “no corresponding activity against host cells”. For the same molecule, the “Selectivity (SI)” value in the series on HEK293 cells is listed as more than 251.1. In addition, the IC50 worked out at 0.764 µM in series [3] (setting [6]) and 0.59 ± 0.1 µM in [3] (setting [7]).

Regarding `COc1ccc2sc(N(Cc3cccnc3)C(=O)c3ccc(C#N)cc3)nc2c1` [MMV001239, 4-cyano-N-(5-methoxy-1,3-benzothiazol-2-yl)-N-(pyridin-3-ylmethyl)benzamide], the “cytotoxicity against 3T3 cells” value in the series on 3T3 host cells is “no cytotoxicity detected”. Besides, in the series with 3T3 host cells (based on solid samples), the “SI (3T3)” value is given as more than 20.65. Also, in the series on HEK293 cells, the “activity / cytotoxicity against HEK293 cells” value is given as “no cytotoxicity detected” and the “Selectivity (SI)” value is more than 22.37. The “% of infections removed at Emax concentration” value in the series on T. cruzi amastigotes (18 μM, 48 h incubation) is “Ninety”. Also, in the series on T. cruzi amastigotes (48 h), the Emax at 18 µM amounted to 90%. In addition, the IC50 in [3] (setting [7]) was 0.86 ± 0.006 µM.

Consider `COc1c(C)c2c(c(O)c1C/C=C(\C)CCC(=O)[O-])C(=O)OC2.[Na+]` [Sodium Mycophenolate, sodium mycophenolate], for which, in the series with 3T3 host cells (library DMSO stock), the “SI (3T3)” value is given as more than 19.11. In the series with 3T3 host cells (read-out: Host % activity at highest dose, 3T3, at 17.2 μM, library DMSO stock), the cytotoxicity was found to be 30%.

As for `Clc1ccccc1C(c1ccccc1)(c1ccccc1)n1ccnc1` [Clotrimrazole HCl, clotrimazole, reference compound], the “residual amastigotes at the Emax concentration” value in the series with T. cruzi amastigotes (48 h incubation, 0.92 µM in Figure S3) was “amastigotes that appeared to remain”.

As for `Cc1[nH]c2ccccc2c(=O)c1CC=C(Cl)Cl` [MMV665994, 3-(3,3-Dichloro-2-propen-1-yl)-2-methyl-4(1H)-quinolinone], the inhibition at 87 µM in the series with T. cruzi trypomastigotes (setting [8]) is 52%. In addition, the “SI (3T3)” value in the series with 3T3 host cells (based on solid samples) is more than 59.59. For the same molecule, the “Selectivity (SI)” value in the series on HEK293 cells was more than 64.55. For the same molecule, the Emax at 18 µM in the series with T. cruzi amastigotes (48 h) was 97%. Further, the IC50 in series [3] (setting [7]) stood at 0.66 ± 0.7 µM.
